From ChEMBL document CHEMBL1765055 (J Med Chem, 2011) come the findings set out here.

pEC50, pKd, pKi: −log10 of the molar value. Values joined by “and” are separate entries in the source; they are usually repeats but may differ in a detail not shown here. Equal values may be shown once. Non-standard residues stand in square brackets, D forms with d. Residues, ends and D or L forms follow the SMILES beside them. N(4-hydroxyphenethyl)Gly = O=C(O)CNCCc1ccc(O)cc1; Gly(N-4-hydroxybenzyl) = O=C(O)CNCc1ccc(O)cc1; N(1S-Me-propyl)Gly = CC[C@H](C)NCC(=O)O

The target in assay [1] is T1, Neurotensin receptor type 2 (Homo sapiens, UniProt O95665). As to the kind of experiment: Displacement of [3H]NT from human NTS2 receptor expressed in HEK293 cells. The assay is classed as cell-based. A general note: Displacement assays read how much labelled ligand stays bound in the presence of the test substance.
T1 sequence (O95665 whole entry): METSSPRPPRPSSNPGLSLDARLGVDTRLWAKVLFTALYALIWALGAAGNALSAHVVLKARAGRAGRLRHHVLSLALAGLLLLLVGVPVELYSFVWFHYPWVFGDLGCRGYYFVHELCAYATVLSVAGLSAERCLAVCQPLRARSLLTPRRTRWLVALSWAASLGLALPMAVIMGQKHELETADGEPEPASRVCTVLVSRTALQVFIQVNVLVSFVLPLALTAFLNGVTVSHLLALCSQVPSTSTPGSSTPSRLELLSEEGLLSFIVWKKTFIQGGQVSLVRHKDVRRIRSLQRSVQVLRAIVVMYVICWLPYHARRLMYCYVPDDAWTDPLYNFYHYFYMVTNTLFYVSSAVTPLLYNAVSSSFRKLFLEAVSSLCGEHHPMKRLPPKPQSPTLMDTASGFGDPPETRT
For assay [2], the target named is T2, Neurotensin receptor type 1 (Homo sapiens, UniProt P30989). The assay can be described thus: Displacement of [3H]neurotensin from human NTS1 receptor expressed in CHO cells. The assay is classed as cell-based.
T2 sequence (P30989 whole entry): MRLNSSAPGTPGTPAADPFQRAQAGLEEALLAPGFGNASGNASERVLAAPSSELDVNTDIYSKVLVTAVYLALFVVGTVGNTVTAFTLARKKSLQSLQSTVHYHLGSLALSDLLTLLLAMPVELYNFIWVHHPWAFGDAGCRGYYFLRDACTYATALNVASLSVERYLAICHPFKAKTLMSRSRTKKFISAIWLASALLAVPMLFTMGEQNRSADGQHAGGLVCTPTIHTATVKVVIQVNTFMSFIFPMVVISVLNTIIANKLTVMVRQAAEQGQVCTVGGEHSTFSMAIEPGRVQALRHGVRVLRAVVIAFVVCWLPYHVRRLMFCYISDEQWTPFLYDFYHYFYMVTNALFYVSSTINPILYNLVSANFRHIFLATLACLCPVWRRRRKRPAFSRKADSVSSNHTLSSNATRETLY
The species entered for the next assay is Homo sapiens. As to the kind of experiment: Selectivity ratio of Ki for human NTS1 to Ki for human NTS2.
Assay [3] deals with T1, Neurotensin receptor type 2. The assay can be described thus: Agonist activity at human NTS2 receptor expressed in HEK293 cells assessed as inhibition of constitutive activity on MAPK-mediated luciferase activity at 3 uM in presence of SR142948A. The assay is classed as functional, cell-based. In outline: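 HEK 293 cells transiently expressing hNTS2 plus Elk1 trans-activator/luciferase reporter plasmids were reseeded in 1% FBS medium. They received 3 μM compound together with graded concentrations of the antagonist SR142948A for 24 h at 37 °C. Luciferase luminescence was measured as the readout of constitutive MAPK activity. Mean curves came from 7–11 independent experiments in triplicate.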

For assay [4] the target is unchanged. As to the kind of experiment: Agonist activity at human NTS2 receptor expressed in HEK293 cells assessed as inhibition of constitutive activity on MAPK-mediated luciferase activity. The assay is classed as functional, cell-based.
Assay [5] shares this target. The assay can be described thus: Ratio of compound Emax to neurotensin Emax for human NTS2 receptor.
In assay [6] the target is T2, Neurotensin receptor type 1. The assay can be described thus: Ratio of compound Emax to neurotensin Emax for human NTS1 receptor.

For orientation: pKi means the Ki on a negative log10 scale, so that one unit is a factor of ten. Low readings indicate a large Ki, high ones a small Ki. Take `CC[C@H](C)[C@H](NC(=O)CN(CCc1ccccc1)C(=O)[C@@H]1CCCN1C(=O)[C@H](CCCN=C(N)N)NC(=O)[C@@H](N)CCCN=C(N)N)C(=O)N[C@@H](CC(C)C)C(=O)O`: the negative-log Ki (pKi) in assay [1] was 7.70.
For the compound `CC[C@H](C)[C@H](NC(=O)CN(Cc1ccc(O)cc1)C(=O)[C@@H]1CCCN1C(=O)[C@H](CCCCN)NC(=O)[C@@H](N)CCCCN)C(=O)N[C@@H](CC(C)C)C(=O)O` (H-KKP[Gly(N-4-hydroxybenzyl)]IL-OH), the pKi in assay [2] was 4.52; in assay [1], 6.00. Besides, in the assay listed under Homo sapiens, the Ratio Ki came to 30.
As to H-RRPYAL-OH [listing 1 of 2 here], in the assay listed under Homo sapiens, the Ratio Ki is 1.6.
Regarding `CC[C@H](C)N(CC(=O)N[C@@H](CC(C)C)C(=O)O)C(=O)[C@H](Cc1ccc(O)cc1)NC(=O)[C@@H]1CCCN1C(=O)[C@H](CCCCN)NC(=O)[C@@H](N)CCCCN` (H-KKPY[N(1S-Me-propyl)Gly]L-OH), the negative-log Ki (pKi) in assay [2] is 5.52 and 5.48; in assay [1] it was 6.48 and 5.92.
In assay [1], `CC[C@H](C)[C@H](NC(=O)CN(CCc1ccccn1)C(=O)[C@@H]1CCCN1C(=O)[C@H](CCCNC(=N)N)NC(=O)[C@@H](N)CCCNC(=N)N)C(=O)N[C@@H](CC(C)C)C(=O)O` showed a pKi of 7.00.
H-RRPYAL-OH [listing 2 of 2 here]: the pKi in assay [2] is 7.00; in assay [1] it was 7.20.
In general, pEC50 refers to −log10 of the EC50, conventionally taken in molar units. As to `CC[C@H](C)[C@H](NC(=O)CN(CCc1ccc(O)cc1)C(=O)[C@@H]1CCCN1C(=O)[C@H](CCCNC(=N)N)NC(=O)[C@@H](N)CCCNC(=N)N)C(=O)N[C@@H](CC(C)C)C(=O)O`, the Activity entry in assay [3] is “Dose-dependent effect”. In assay [4], the pEC50 is 6.32. In assay [1], the negative logarithm of the Ki (pKi) is 8.06.
In turn, `CC[C@H](C)[C@H](NC(=O)[C@H](Cc1ccc(O)cc1)NC(=O)[C@@H]1CCCN1C(=O)CN(CCCCN)C(=O)[C@@H](N)CCCCN)C(=O)N[C@@H](CC(C)C)C(=O)O` had a pKi in assay [1] of 7.68.
Still for that read-out and setting: to `CC[C@H](C)[C@H](NC(=O)[C@H](Cc1ccc(O)cc1)NC(=O)[C@@H]1CCCN1C(=O)[C@H](CCCCN)NC(=O)[C@@H](N)CCCCN)C(=O)N[C@@H](CC(C)C)C(=O)O` belongs 8.21.
With `CC[C@H](C)[C@H](NC(=O)CN(CCc1ccc(O)cc1)C(=O)[C@@H]1CCCN1C(=O)[C@H](CCCNC(=N)N)NC(=O)[C@@H](N)CCCCN)C(=O)N[C@@H](CC(C)C)C(=O)O` (H-KRP[N(4-hydroxyphenethyl)Gly]IL-OH), the values for the pKi in assay [2] and in assay [1] were 5.08 and 8.36, respectively. Further, the pEC50 in assay [4] was 6.16. In addition, the Ratio Ki in the assay listed under Homo sapiens was 1900. The Emax in assay [5] turned out to be 4.6.
With H-RRAYIL-OH [listing 1 of 2 here], the Ratio Ki in the assay listed under Homo sapiens is 0.41.
In general, pKd refers to the Kd on a negative log10 scale, so that one unit is a factor of ten. Low values mean a high Kd, high ones a low Kd. The compound `CC[C@H](C)[C@H](NC(=O)[C@H](CC1=CC=C(O)CC1)NC(=O)[C@@H]1CCCN1C(=O)[C@H](CCCNC(=N)N)NC(=O)[C@@H](N)CCCNC(=N)N)C(=O)N[C@@H](CC(C)C)C(=O)O` showed a pKd in assay [1] of 8.92.
`CC[C@H](C)[C@H](NC(=O)CN(CCc1ccc(OC)cc1)C(=O)[C@@H]1CCCN1C(=O)[C@H](CCCN=C(N)N)NC(=O)[C@@H](N)CCCN=C(N)N)C(=O)N[C@@H](CC(C)C)C(=O)O` had a pKi in assay [1] of 7.42.
Still for that read-out and setting: to `CC[C@H](C)[C@H](NC(=O)[C@H](Cc1ccc(O)cc1)NC(=O)[C@@H]1CCCN1C(=O)[C@H](CCCCN)NC(=O)CNCCCCN)C(=O)N[C@@H](CC(C)C)C(=O)O` belongs 9.13; to `CC[C@H](C)[C@H](NC(=O)[C@H](Cc1ccc(O)cc1)NC(=O)[C@@H]1CCCN1C(=O)[C@H](CCCCN)NC(=O)[C@@H](N)CCCCN)C(=O)N(CC(=O)O)CC(C)C`, 5.80.
For the compound `CC[C@H](C)[C@H](NC(=O)CN(CCc1ccc(O)cc1)C(=O)[C@@H]1CCCN1C(=O)[C@H](CCCCN)NC(=O)[C@@H](N)CCCNC(=N)N)C(=O)N[C@@H](CC(C)C)C(=O)O` (H-RKP[N(4-hydroxyphenethyl)Gly]IL-OH), the pKi was 4.10 in assay [2] and 8.17 in assay [1]. In addition, the pEC50 in assay [4] was 6.08. In addition, the Ratio Ki in the assay listed under Homo sapiens came out at 12000. Besides, the Emax in assay [5] was 2.6; in assay [6], 0.07.
Take H-RRAYIL-OH [listing 2 of 2 here]: the figures for the pKi in assay [2] and in assay [1] were 7.59 and 7.20, respectively.
In the case of H-RRPAIL-OH [listing 1 of 2 here], in the assay listed under Homo sapiens, the Ratio Ki came to 16.
Still for that read-out and setting: next, H-RAPYIL-OH [listing 1 of 2 here]: 0.46.
On to `CC[C@H](C)[C@H](NC(=O)[C@H](Cc1ccc(O)cc1)NC(=O)[C@@H]1CCCN1C(=O)[C@H](CCCNC(=N)N)NC(=O)[C@@H](N)CCCNC(=N)N)C(=O)N[C@@H](C)C(=O)O`, for which, in assay [1], the pKi is 5.89.
Consider H-RAPYIL-OH [listing 2 of 2 here], for which the pKi in assay [2] is 7.96; in assay [1], 7.62.
H-ARPYIL-OH: the results for the pKi in assay [2] and in assay [1] were 8.34 and 7.25, respectively. In the assay filed under Homo sapiens, the Ratio Ki worked out at 0.082.
Consider H-RRPAIL-OH [listing 2 of 2 here], for which the pKi in assay [2] is 5.89; in assay [1] it was 7.08.
As to `CC[C@H](C)[C@H](NC(=O)CN(CCc1ccc(O)cc1)C(=O)[C@@H]1CCCN1C(=O)[C@H](CCCCN)NC(=O)[C@@H](N)CCCCN)C(=O)N[C@@H](CC(C)C)C(=O)O` (H-KKP[N(4-hydroxyphenethyl)Gly]IL-OH), the pKi in assay [2] is 4.49; in assay [1] it was 8.37. Besides, the pEC50 in assay [4] is 6.23. In addition, the Ratio Ki in the assay listed under Homo sapiens worked out at 7400. Also, the Emax in assay [5] came to 3.1.
